bCat nuc transl: modulators of beta-catenin nuclear translocation, primary screen, imaging, HeLa cells, immunofluorescence, high-content; AID 1665, 2009; nuclear translocation activity, % at 5 µM; hit rate 0.3% among 190,000;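 active = nuclear translocation activity above 50% at 5 µM, with a well cell count of 50 or more; inconclusive = wells under 50 cells across six images, flagged as toxic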;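 also: per-cell ratio of nuclear to cytoplasmic median beta-catenin stain intensity; plate controls were DMSO negative control for no effect and GSK-3 inhibitor IX positive control for full effect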
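System: Human HeLa cells, endogenous beta-catenin | Compound dosing: 5 µM primary, 0.02–20 µM confirmation | Timing: 24 h compound exposure at 37°C, 5% CO2 | Measured by: Fluorescence imaging of beta-catenin antibody stain plus DAPI | Read-out basis: % activation of per-cell nuclear versus cytoplasmic median beta-catenin signal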
MT stabilize HCS: microtubule stabilizers in HeLa cells, primary screen, imaging, high-content imaging. % tubulin-high responders, % at 10 µM. hit rate 0.83% among 200,000. HeLa tubulin immunostaining HCS, 24 h; share of cells brighter than vehicle mean+2SD;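 active = plate Z-score above 3 for both tubulin-high and condensed-nucleus cell shares, with cell loss under 80%, at 10 µM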;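 also: anti alpha tubulin signal scored within the nucleus-defined area of each cell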
Dynein cargo inh: inhibitors of GR-EGFP nuclear translocation, primary screen, dynein cargo transport inhibitor project, imaging, high-content, 3617.4 mouse cells; test concentration mostly 20 µM; stimulated with dexamethasone, 1 µM; active compounds read low; z-score, hits read low; hit rate 0.47% among 220,000; AID 1381, 2008;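 active = plate z-score of nuclear minus cytoplasmic receptor signal below a set negative limit, without overly bright fluorescence or cell loss, cut at about -3.5 in these data, passing the limit was not always enough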;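 also: z-score of nuclear minus cytoplasmic ring GR-EGFP intensity difference per well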
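Buffer or medium: tet-free, stripped-serum medium; Also added: dexamethasone, 1.0 µM final; Technique: high-content fluorescence imaging after fixation; Times: 48 h induction, 1 h compound, 30 min dex at 37 °C; Read-out: per-cell GR-EGFP intensity, nucleus versus surrounding cytoplasmic ring, well-averaged.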
Autophagy HCS: autophagy modulators in MEF cells, primary screen, imaging, high-content, MEF GFP-LC3; MEF GFP-LC3 puncta imaging; test concentration mostly 10 µM; hit rate 0.98% among 190,000; calls only at 10 µM (by protocol); AID 463193, 2010;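 active = percentage of spot-positive cells more than 3 SD above its plate mean, without a fluorescence outlier flag or 80% toxicity; inconclusive = no clear call, values can overlap the other calls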;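 also: spot-positive cell cutoff set from DMSO-treated cells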
Hsp70 activator: Hsp70 transcriptional activators, primary screen, cell-based, HeLa, Hsp70 promoter luciferase, luminescence, 10 µM; activation, % at 10 µM; HeLa Hsp70 promoter luciferase reporter; scaled: vehicle 0, proteasome-inhibitor control 100%; AID 1203, 2008; hit rate 0.04% among 200,000;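 active = activation above the mean across all tested compounds plus 3 SD, cutoff set per campaign, cut at about 5.5% in these data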;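 also: 100% = MG132 at 30 µM as the positive control and 0% = DMSO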
Active calls of the source: *; i = inactive; u = inconclusive; x = no result shown; + = active, no number. Most compounds without a hit are left out; they make up all but 2.1% or so of the library.

SMILES	bCat nuc transl	MT stabilize HCS	Dynein cargo inh	Autophagy HCS	Hsp70 activator
COc1ccc(-c2noc(-c3ccccc3C(=O)Nc3cccc(OC)c3)n2)cc1	-3.2	4.3	1.9	i	0.0
Cc1ccc(S(=O)(=O)N(C)C)cc1NC(=O)C(C)Sc1ccccc1 (stereo not drawn)	1.2	2.1	-0.589	i	-0.2
CC(C)n1c(NCc2ccc(N(C)C)cc2)nc2ccccc21	-0.3	3.0	-0.425	+	0.1
COc1ccc(-n2cc(C#N)c(=O)n(Cc3ccc(F)cc3)c2=O)cc1	31.4	23.5*	-0.701	i	0.7
CC(C)c1ccc(NC(=O)c2ccc(NS(C)(=O)=O)cc2)cc1	8.9	1.1	0.425	+	-0.4
Cc1ccc(N2C(=O)c3cccc4c(N5CCN(C)CC5)ccc(c34)C2=O)c2cccnc12	0.0	10.5	-0.0384	i	-0.3
Cc1cc(C)c2c(=O)cc(C(F)(F)F)oc2n1	-3.4	3.4	1.04	i	-0.2
COc1ccc(OC)c(NC(=O)CSc2nnc(C3CCCCC3)o2)c1	0.0	4.2	-0.62	i	0.2
CC(=O)N1N=C(C)CC1c1ccc(O)cc1 (stereo not drawn)	-3.2	2.6	0.186	i	-0.2
CCOC(=O)c1c(NC(=O)CN2C(=O)CN(C)C2=O)sc(C)c1C	1.1	2.5	-0.214	i	0.0
CC(=O)Oc1ccc2c(c1)Oc1cc(OC(C)=O)ccc1C21OC(=O)c2ccccc21	-0.3	4.4	-4.73*	i	-0.3
CC1CC(C)CN(CC(=O)NCCc2ccc(S(N)(=O)=O)cc2)C1 (stereo not drawn)	-2.1	2.2	-0.187	i	-0.2
C/C(=N/NC(=O)c1cccs1)c1cccs1	1.1	x	-0.503	x	x
COc1ccc(N2CCN(/C(=N\S(=O)(=O)c3ccccc3)Nc3nc(C)cc(C)n3)CC2)cc1	-0.6	3.6	-0.475	+	0.5
CCOC(=O)CN1CCS(=O)(=O)CC1	1.0	3.9	-0.532	i	-0.5
CCC(=O)Nc1cccc(C2=NOC3(C2)C[C@H](C(N)=O)N(C(=O)CC#N)C3)c1 (stereo partly drawn)	-0.3	x	-0.212	x	x
Cc1cc(N2CCN(C)CC2)ccc1NC(=O)c1c2c(nc3ccccc13)CCN(Cc1ccccc1)C2	-2.8	2.8	1.14	u	-0.3
C=CCN(c1ccccc1)S(=O)(=O)c1cccc(C(=O)OCC(=O)NC2CC2)c1	1.7	3.2	0.133	+	-0.3
COc1ccccc1/C=N/N1C(=O)C(CC(=O)Nc2ccc([N+](=O)[O-])cc2OC)SC1=Nc1cccc(C)c1C (stereo not drawn)	0.0	18.9*	-0.9	i	1.0
Cc1ccc(N/C=C/C(=O)c2sc(-c3ccccc3)nc2C)cc1	0.8	51.2*	0.631	i	-0.4
O=C(c1cccc2cccc(O)c12)N1CCCCC1	3.3	1.8	-0.981	+	-0.2
O=S(=O)(/C=C/c1ccccc1)Nc1cccc(S(=O)(=O)NC2=NCCC2)c1	-0.8	1.5	-0.185	i	-0.2
COc1cccc(C2=CC(c3cc(OC)ccc3OC)n3nnnc3N2)c1 (stereo not drawn)	-1.5	26.5*	0.765	i	-0.1
O=[N+]([O-])c1ccc(Oc2cccc(Br)c2)c2ccncc12	4.8	1.8	-1.18	+	0.1
O=C1NCCn2ccc(=O)cc21	-2.6	x	-0.713	x	x
SMILES	bCat nuc transl	MT stabilize HCS	Dynein cargo inh	Autophagy HCS	Hsp70 activator
CCCN1CCN(C(=O)Cn2c(=O)oc3cc(S(=O)(=O)NCc4ccccc4)ccc32)CC1	-0.5	1.6	-1.28	i	-0.4
CC1=C(C#N)C(=O)N(C2CCS(=O)(=O)C2)C(=O)/C1=C\c1ccc(C)o1 (stereo not drawn)	-0.3	x	-0.0759	x	x
COc1ccc2c(C)cc(SCC(=O)N(C)C3CCS(=O)(=O)C3)nc2c1 (stereo not drawn)	-1.7	5.1	1.34	+	-0.1
Cc1ccc(Nc2c(-c3ccc(N4CCOCC4)cc3)nc3ncccn23)cc1	2.9	2.8	0.818	+	0.1
Cc1ccc(Nc2c(-c3ccc(N4CCOCC4)cc3)nc3ncccn23)cc1C	-1.5	3.9	-0.769	i	-0.3
COc1ccccc1/C=N/NC(=O)CSc1cc(C)nc2ccccc12	35.2	27.3*	-0.901	i	-0.4
COc1ccc(CNCC(=O)Nc2cccc(S(N)(=O)=O)c2)cc1	0.5	4.3	1.07	i	-0.3
Cc1c(Cl)cccc1NC(=O)COC(=O)c1c2c(nc3ccccc13)CCN(Cc1ccccc1)C2	-0.8	3.2	-0.114	+	-0.5
CC(=O)N(Cc1ccccc1)c1ccccc1C(=O)O	0.2	x	-0.642	x	x
Cc1ccc(-n2nnnc2SCC(=O)c2cc(C)n(-c3cc(C)on3)c2C)cc1	5.7	7.5*	-0.423	i	-0.1
Cc1ccc(O)c(NC(=S)NC(=O)/C=C/c2ccco2)c1	-0.5	30.8	-0.839	i	0.2
COc1ccc(C2CC(=O)N3C(=C2C#N)SCC3(O)c2ccccc2)cc1 (stereo not drawn)	-6.1	2.6	-0.509	i	-0.2
COC(=O)c1n[nH]n(-c2cc(Cl)cc(Cl)c2)c1=O	0.6	x	0.887	x	x
CSc1ccccc1NC(=O)CSc1nncs1	-4.2	7.0	0.219	i	-0.3
CCN(NC(=O)C(O)(c1ccccc1)c1ccccc1)C(=O)c1ccccc1	0.6	3.4	0.154	i	0.5
CCN(CC)CCN1C(=O)C(O)=C(C(=O)c2ccc(C)o2)C1c1ccccn1 (stereo not drawn)	x	3.1	-0.116	+	0.0
O=C(Nc1ccc(Br)cc1)Nc1ccccc1Cl	-1.3	x	0.263	x	x
COCCOC(=O)c1[nH]c2c(c1C)C(=O)CC(c1ccco1)C2 (stereo not drawn)	66.3*	9.8	1.16	i	-0.2
COc1cccc(C2=CC(c3ccc(N(C)C)cc3)n3nnnc3N2)c1 (stereo not drawn)	-3.7	41.6*	-1.02	i	-0.2
COc1ccc(NC(=O)CN(c2cc(C)cc(C)c2)S(=O)(=O)c2c(C)noc2C)cc1	-6.5	3.9	1.42	+	-0.4
O=C1CC(Sc2nnc(-c3ccccc3)o2)C(=O)N1c1ccccc1 (stereo not drawn)	x	4.6	-2.26	i	-0.2
O=C1CC(c2cccc(Br)c2)c2cc3c(cc2N1)CCC3 (stereo not drawn)	-0.1	28.1*	0.429	i	-0.2
O=C(c1ccco1)N1CCN(C(=O)N2c3ccccc3Sc3ccccc32)CC1	34.9	13.9*	-0.808	+	0.3
COc1ccc(/C=N/NC(=O)c2cccnc2)cc1Cn1nc([N+](=O)[O-])c(Br)c1C	-4.8	26.9*	-0.485	+	-0.1
CC1CC2(C)Oc3ccccc3CC2C(C)C1CNCCCN(C)C (stereo not drawn)	57.3*	3.0	2.61	i	0.0
CCC(=Nc1ccccc1OC)C1=C(O)CC(c2ccccc2)CC1=O (stereo not drawn)	32.5	15.1*	1.21	i	0.3
Cn1cccc1Cc1nnc(SCC(=O)Nc2cccc(F)c2)n1CCc1ccccc1	-2.0	5.2	2.76	+	-0.2

High-throughput results deposited in PubChem by several laboratories.
